Test results: ChEMBL document CHEMBL3603808, “Discovery and structure of a new inhibitor scaffold of the autophagy initiating kinase ULK1” (Bioorg Med Chem, 2015)
Calls of active or inactive are those of the source. The calls are words filed in the database; no cut-off is given here.

Experiments:
[1] = molecular target: Proto-oncogene tyrosine-protein kinase Src (Homo sapiens) (UniProt P12931); experiment: Inhibition of SRC (unknown origin) at 250 nM by radioactive filter-binding assay
Outline: (§1)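 Panel profiling of one compound against 50 kinases, carried out in duplicate at the International Centre for Protein Kinase Profiling. Radioactive filter-binding format.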

[2] = molecular target: SRSF protein kinase 1 (Homo sapiens) (UniProt Q96SB4); experiment: Inhibition of SRPK1 (unknown origin) at 250 nM by radioactive filter-binding assay; outline: as §1
Sequence of SRSF protein kinase 1 (Homo sapiens) (Q96SB4 whole entry): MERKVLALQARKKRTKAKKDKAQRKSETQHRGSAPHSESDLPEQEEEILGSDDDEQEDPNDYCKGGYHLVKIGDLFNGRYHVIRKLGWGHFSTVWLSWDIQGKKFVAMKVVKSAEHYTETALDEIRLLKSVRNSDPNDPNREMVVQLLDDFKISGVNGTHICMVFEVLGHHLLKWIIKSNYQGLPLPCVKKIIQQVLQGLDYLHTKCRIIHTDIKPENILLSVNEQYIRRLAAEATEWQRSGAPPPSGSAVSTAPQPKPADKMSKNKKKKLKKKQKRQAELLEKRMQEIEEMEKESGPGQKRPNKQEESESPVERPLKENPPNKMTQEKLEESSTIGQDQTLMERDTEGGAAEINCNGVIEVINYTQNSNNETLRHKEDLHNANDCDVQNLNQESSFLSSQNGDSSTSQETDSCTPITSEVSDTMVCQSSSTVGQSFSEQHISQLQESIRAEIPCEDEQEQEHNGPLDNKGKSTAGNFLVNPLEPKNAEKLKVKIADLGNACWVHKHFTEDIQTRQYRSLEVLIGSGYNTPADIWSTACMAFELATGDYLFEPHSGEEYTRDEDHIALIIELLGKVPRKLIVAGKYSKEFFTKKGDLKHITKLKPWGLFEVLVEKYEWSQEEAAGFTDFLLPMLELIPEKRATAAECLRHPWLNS

[3] = molecular target: Calcium/calmodulin-dependent protein kinase kinase 2 (Homo sapiens) (UniProt Q96RR4); experiment: Inhibition of CAMKKB (unknown origin) at 250 nM by radioactive filter-binding assay; outline: as §1
Sequence of Calcium/calmodulin-dependent protein kinase kinase 2 (Homo sapiens) (Q96RR4 2-588 limits assumed): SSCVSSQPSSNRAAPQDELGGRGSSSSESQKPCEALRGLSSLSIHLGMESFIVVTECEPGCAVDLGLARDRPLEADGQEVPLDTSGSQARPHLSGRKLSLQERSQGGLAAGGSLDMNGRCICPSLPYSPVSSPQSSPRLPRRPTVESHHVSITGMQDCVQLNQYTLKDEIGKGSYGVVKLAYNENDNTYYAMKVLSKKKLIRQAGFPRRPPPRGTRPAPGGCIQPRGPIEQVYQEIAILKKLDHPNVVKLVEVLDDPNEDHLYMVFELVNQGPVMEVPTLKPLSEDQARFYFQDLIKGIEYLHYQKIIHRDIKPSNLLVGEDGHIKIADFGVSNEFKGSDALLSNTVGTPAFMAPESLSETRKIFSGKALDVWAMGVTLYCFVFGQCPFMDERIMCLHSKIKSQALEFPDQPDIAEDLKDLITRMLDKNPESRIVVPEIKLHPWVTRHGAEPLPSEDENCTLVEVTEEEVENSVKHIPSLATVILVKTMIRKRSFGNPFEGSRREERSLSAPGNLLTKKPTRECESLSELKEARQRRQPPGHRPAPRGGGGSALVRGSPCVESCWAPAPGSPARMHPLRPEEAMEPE

[4] = molecular target: Glycogen synthase kinase-3 beta (Homo sapiens) (UniProt P49841); experiment: Inhibition of GSK3beta (unknown origin) at 250 nM by radioactive filter-binding assay; outline: as §1
Sequence of Glycogen synthase kinase-3 beta (Homo sapiens) (P49841 whole entry, looked up): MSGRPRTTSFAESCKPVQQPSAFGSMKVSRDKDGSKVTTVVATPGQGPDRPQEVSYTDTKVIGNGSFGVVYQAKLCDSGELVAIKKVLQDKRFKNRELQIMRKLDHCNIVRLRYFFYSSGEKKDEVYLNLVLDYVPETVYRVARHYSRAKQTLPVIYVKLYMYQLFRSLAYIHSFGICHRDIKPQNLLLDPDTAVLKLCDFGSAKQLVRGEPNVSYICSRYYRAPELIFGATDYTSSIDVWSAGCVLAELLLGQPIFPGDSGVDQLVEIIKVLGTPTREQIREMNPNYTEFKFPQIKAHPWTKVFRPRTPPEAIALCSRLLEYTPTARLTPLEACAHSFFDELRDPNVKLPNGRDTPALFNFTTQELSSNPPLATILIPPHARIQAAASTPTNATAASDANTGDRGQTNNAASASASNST

[5] = test system: HeLa; experiment: Inhibition of autophagy in human HeLa cells assessed as induction of LC3-I protein accumulation at 4 uM incubated for 24 hrs by immunoblotting method; format: functional, cell-based
Outline: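 HeLa cells were grown in DMEM with 10% FBS to about 50% confluency, then given 4 µM compound or DMSO for 24 h. Cold-PBS wash, lysis in TBS pH 7.6 with 1% Triton-X, 0.2% SDS and protease/phosphatase inhibitors. Lysates were protein-normalized and immunoblotted for LC3-I/LC3-II, with actin as loading control.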

[6] = molecular target: AMP-activated protein kinase, AMPK (Homo sapiens) (UniProt P54646+O43741+P54619+Q9UGJ0+Q9Y478+Q13131+Q9UGI9); experiment: Inhibition of AMPK (unknown origin) at 2 uM by radioactive filter-binding assay; format: protein-complex assay; outline: as §1
[7] = molecular target: Serine/threonine-protein kinase D1 (Homo sapiens) (UniProt Q15139); experiment: Inhibition of PKD1 (unknown origin) at 2 uM by radioactive filter-binding assay; outline: as §1
Sequence of Serine/threonine-protein kinase D1 (Homo sapiens) (Q15139 whole entry): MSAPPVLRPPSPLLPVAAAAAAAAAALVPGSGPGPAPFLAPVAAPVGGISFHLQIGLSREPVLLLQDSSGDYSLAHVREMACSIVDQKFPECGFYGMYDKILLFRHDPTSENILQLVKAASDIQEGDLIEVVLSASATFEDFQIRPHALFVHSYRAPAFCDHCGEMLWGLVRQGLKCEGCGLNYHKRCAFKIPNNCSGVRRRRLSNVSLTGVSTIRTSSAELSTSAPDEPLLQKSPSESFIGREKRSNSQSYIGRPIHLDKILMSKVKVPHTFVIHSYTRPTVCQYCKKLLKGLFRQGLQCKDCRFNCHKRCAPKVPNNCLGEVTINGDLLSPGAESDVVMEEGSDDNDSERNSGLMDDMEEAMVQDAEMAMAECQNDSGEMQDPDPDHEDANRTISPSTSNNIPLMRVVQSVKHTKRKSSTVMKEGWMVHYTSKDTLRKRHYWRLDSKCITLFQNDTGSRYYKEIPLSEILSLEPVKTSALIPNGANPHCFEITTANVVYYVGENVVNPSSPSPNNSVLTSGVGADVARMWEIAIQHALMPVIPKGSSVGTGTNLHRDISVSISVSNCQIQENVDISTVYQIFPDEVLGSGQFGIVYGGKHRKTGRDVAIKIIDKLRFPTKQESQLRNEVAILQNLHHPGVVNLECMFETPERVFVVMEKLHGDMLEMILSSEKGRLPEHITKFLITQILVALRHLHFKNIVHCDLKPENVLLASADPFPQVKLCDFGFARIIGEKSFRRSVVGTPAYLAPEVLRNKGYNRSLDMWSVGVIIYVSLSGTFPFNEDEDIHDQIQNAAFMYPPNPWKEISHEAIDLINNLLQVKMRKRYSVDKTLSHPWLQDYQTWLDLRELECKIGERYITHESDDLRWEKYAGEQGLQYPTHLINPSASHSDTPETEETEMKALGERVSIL

[8] = molecular target: Mitogen-activated protein kinase kinase kinase 7 (Homo sapiens) (UniProt O43318); experiment: Inhibition of TAK1 (unknown origin) at 2 uM by radioactive filter-binding assay; outline: as §1
Sequence of Mitogen-activated protein kinase kinase kinase 7 (Homo sapiens) (O43318 whole entry): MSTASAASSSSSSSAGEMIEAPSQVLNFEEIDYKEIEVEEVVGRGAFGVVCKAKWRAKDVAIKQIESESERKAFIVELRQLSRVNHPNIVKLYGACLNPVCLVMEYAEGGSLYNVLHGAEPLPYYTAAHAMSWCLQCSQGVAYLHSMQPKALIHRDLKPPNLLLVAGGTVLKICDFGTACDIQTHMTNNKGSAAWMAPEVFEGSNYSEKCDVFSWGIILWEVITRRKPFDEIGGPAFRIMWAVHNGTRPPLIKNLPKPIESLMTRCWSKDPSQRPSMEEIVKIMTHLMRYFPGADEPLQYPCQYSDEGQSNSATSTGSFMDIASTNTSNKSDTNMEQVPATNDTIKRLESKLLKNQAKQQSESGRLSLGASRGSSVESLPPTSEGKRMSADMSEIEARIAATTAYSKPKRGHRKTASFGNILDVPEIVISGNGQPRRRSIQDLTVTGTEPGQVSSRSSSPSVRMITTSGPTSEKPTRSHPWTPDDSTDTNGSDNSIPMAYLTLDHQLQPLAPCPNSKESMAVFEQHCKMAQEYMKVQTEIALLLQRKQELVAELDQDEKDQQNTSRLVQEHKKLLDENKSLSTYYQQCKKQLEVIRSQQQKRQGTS

Sequence of Proto-oncogene tyrosine-protein kinase Src (Homo sapiens) (P12931 2-536 limits assumed): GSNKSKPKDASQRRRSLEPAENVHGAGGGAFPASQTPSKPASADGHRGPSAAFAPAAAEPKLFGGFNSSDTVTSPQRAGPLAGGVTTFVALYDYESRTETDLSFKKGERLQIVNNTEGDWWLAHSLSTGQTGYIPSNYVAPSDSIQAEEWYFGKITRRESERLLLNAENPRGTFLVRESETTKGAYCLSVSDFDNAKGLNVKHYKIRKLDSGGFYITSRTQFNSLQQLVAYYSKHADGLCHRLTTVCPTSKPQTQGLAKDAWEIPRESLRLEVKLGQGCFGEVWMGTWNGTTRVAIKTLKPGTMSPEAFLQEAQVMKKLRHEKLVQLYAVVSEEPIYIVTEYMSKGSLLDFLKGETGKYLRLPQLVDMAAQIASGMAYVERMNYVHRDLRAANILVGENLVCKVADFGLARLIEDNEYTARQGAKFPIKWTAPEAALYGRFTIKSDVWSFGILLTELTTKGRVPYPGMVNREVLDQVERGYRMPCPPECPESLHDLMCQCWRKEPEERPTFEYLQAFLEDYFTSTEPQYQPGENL

inhibition [1] [%] | inhibition [2] [%] | inhibition [3] [%] | inhibition [4] [%] | inhibition [6] [%] | inhibition [7] [%] | inhibition [8] [%] | Compound | Activity [5]
> 80 | > 80 | > 80 | > 80 | – | – | – | c1ccc2c(Nc3cc(C4CCC4)[nH]n3)nc(Nc3ccc4[nH]cnc4c3)nc2c1 | –
– | – | – | – | > 80 | > 80 | > 80 | NCCCNc1nc(Nc2cccc(NC(=O)N3CCCC3)c2)ncc1I | Active
